According to ChEMBL document CHEMBL1135962, “The first synthesis and antifungal activities of 9-methoxystrobilurin-type beta-substituted beta-methoxyacrylate” (2002):
The source made the active and inactive calls. The rule behind the calls is not given here.

Columns and labels:
[1] = system: Saccharomyces cerevisiae; assay: Compound was evaluated for antifungal activity against Saccharomyces cerevisiae IAM 4861 as diameter of inhibition zone at a concentration 1 ug/disk and showed incomplete inhibition; format: functional
Method in brief: (§1)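 Disk-diffusion assay against the fungal strain named in the line. Inhibition-zone diameter was measured after 48 h incubation and is the mean of two samples. Scoring codes used: not effective, slightly effective, incomplete inhibition.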

[2] = system: Penicillium citrinum; assay: Compound was evaluated for antifungal activity against penicillium ctrinum R-3703 as diameter of inhibition zone at a concentration 10 ug/disk; format: functional; method in brief: as §1
[3] = system: Candida albicans; assay: Compound was evaluated for antifungal activity against Candida albicans IFO 1594 as diameter of inhibition zone at a concentration 10 ug/disk and showed incomplete inhibition; format: functional; method in brief: as §1
[4] = system: Saccharomyces cerevisiae; assay: Compound was evaluated for antifungal activity against Saccharomyces cerevisiae IAM 4861 as diameter of inhibition zone at a concentration 10 ug/disk and showed incomplete inhibition; format: functional; method in brief: as §1
[5] = system: Saccharomyces cerevisiae; assay: Compound was evaluated for antifungal activity against Saccharomyces cerevisiae IAM 4861 as diameter of inhibition zone at a concentration 1 ug/disk; SE means slightly effective; format: functional, organism-based; method in brief: as §1
[6] = system: Fusarium solani; assay: Compound was evaluated for antifungal activity against Fusarium solani R-2800 as diameter of inhibition zone at a concentration 0.1 ug/disk; NE means not effective; format: functional, organism-based; method in brief: as §1
[7] = system: Saccharomyces cerevisiae; assay: Compound was evaluated for antifungal activity against Saccharomyces cerevisiae IAM 4861 as diameter of inhibition zone at a concentration 0.1 ug/disk; NE means not effective; format: functional, organism-based; method in brief: as §1
[8] = system: Fusarium solani; assay: Compound was evaluated for antifungal activity against Fusarium solani R-2800 as diameter of inhibition zone at a concentration 1 ug/disk; NE means not effective; format: functional, organism-based; method in brief: as §1
[9] = system: Candida albicans; assay: Compound was evaluated for antifungal activity against Candida albicans IFO 1594 as diameter of inhibition zone at a concentration 1 ug/disk; NE means not effective; format: functional, organism-based; method in brief: as §1
[10] = system: Aspergillus fumigatus; assay: Compound was evaluated for antifungal activity against Aspergillus fumigatum R-1301 as diameter of inhibition zone at a concentration 0.1 ug/disk; NE means not effective; format: functional, organism-based; method in brief: as §1
[11] = system: Fusarium solani; assay: Compound was evaluated for antifungal activity against Fusarium solani R-2800 as diameter of inhibition zone at a concentration 10 ug/disk; NE means not effective; format: functional, organism-based; method in brief: as §1
[12] = system: Penicillium citrinum; assay: Compound was evaluated for antifungal activity against penicillium ctrinum R-3703 as diameter of inhibition zone at a concentration 0.1 ug/disk; NE means not effective; format: functional, organism-based; method in brief: as §1
[13] = system: Penicillium citrinum; assay: Compound was evaluated for antifungal activity against penicillium ctrinum R-3703 as diameter of inhibition zone at a concentration 1 ug/disk; SE means slightly effective; format: functional, organism-based; method in brief: as §1
[14] = system: Aspergillus fumigatus; assay: Compound was evaluated for antifungal activity against Aspergillus fumigatum R-1301 as diameter of inhibition zone at a concentration 1 ug/disk; NE means not effective; format: functional, organism-based; method in brief: as §1
[15] = system: Candida albicans; assay: Compound was evaluated for antifungal activity against Candida albicans IFO 1594 as diameter of inhibition zone at a concentration 0.1 ug/disk; NE means not effective; format: functional, organism-based; method in brief: as §1
[16] = system: Candida albicans; assay: Compound was evaluated for antifungal activity against Candida albicans IFO 1594 as diameter of inhibition zone at a concentration 1 ug/disk and showed incomplete inhibition; format: functional; method in brief: as §1
[17] = system: Penicillium citrinum; assay: Compound was evaluated for antifungal activity against penicillium ctrinum R-3703 as diameter of inhibition zone at a concentration 1 ug/disk; format: functional; method in brief: as §1
[18] = system: Penicillium citrinum; assay: Compound was evaluated for antifungal activity against penicillium ctrinum R-3703 as diameter of inhibition zone at a concentration 0.1 ug/disk; SE means slightly effective; format: functional, organism-based; method in brief: as §1
[19] = system: Aspergillus fumigatus; assay: Compound was evaluated for antifungal activity against Aspergillus fumigatum R-1301 as diameter of inhibition zone at a concentration 1 ug/disk; format: functional; method in brief: as §1
[20] = system: Aspergillus fumigatus; assay: Compound was evaluated for antifungal activity against Aspergillus fumigatum R-1301 as diameter of inhibition zone at a concentration 10 ug/disk; format: functional; method in brief: as §1
[21] = system: Fusarium solani; assay: Compound was evaluated for antifungal activity against Fusarium solani R-2800 as diameter of inhibition zone at a concentration 10 ug/disk and showed incomplete inhibition; format: functional; method in brief: as §1
[22] = system: Fusarium solani; assay: Compound was evaluated for antifungal activity against Fusarium solani R-2800 as diameter of inhibition zone at a concentration 1 ug/disk and showed incomplete inhibition; format: functional; method in brief: as §1
[23] = system: Candida albicans; assay: Compound was evaluated for antifungal activity against Candida albicans IFO 1594 as diameter of inhibition zone at a concentration 10 ug/disk; SE means slightly effective; format: functional, organism-based; method in brief: as §1
[24] = system: Saccharomyces cerevisiae; assay: Compound was evaluated for antifungal activity against Saccharomyces cerevisiae IAM 4861 as diameter of inhibition zone at a concentration 0.1 ug/disk and showed incomplete inhibition; format: functional; method in brief: as §1
[25] = system: Candida albicans; assay: Compound was evaluated for antifungal activity against Candida albicans IFO 1594 as diameter of inhibition zone at a concentration 0.1 ug/disk; SE means slightly effective; format: functional, organism-based; method in brief: as §1
[26] = system: Penicillium citrinum; assay: Compound was evaluated for antifungal activity against penicillium ctrinum R-3703 as diameter of inhibition zone at a concentration 1 ug/disk and showed incomplete inhibition; format: functional; method in brief: as §1
[27] = system: Aspergillus fumigatus; assay: Compound was evaluated for antifungal activity against Aspergillus fumigatum R-1301 as diameter of inhibition zone at a concentration 0.1 ug/disk; format: functional; method in brief: as §1
[28] = system: Penicillium citrinum; assay: Compound was evaluated for antifungal activity against penicillium ctrinum R-3703 as diameter of inhibition zone at a concentration 0.1 ug/disk and showed incomplete inhibition; format: functional; method in brief: as §1
[29] = system: Candida albicans; assay: Compound was evaluated for antifungal activity against Candida albicans IFO 1594 as diameter of inhibition zone at a concentration 10 ug/disk; format: functional, organism-based
Method in brief: (§2)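 Disk-diffusion assay against the listed yeast strains (C. albicans IFO 1594; S. cerevisiae IAM 4861). Inhibition-zone diameter read after 48 hr incubation, reported as the mean of two samples. Activity scored as not effective, slightly effective, or incomplete inhibition where applicable.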

[30] = system: Saccharomyces cerevisiae; assay: Compound was evaluated for antifungal activity against Saccharomyces cerevisiae IAM 4861 as diameter of inhibition zone at a concentration 10 ug/disk; format: functional, organism-based; method in brief: as §2
[31] = system: Candida albicans; assay: Compound was evaluated for antifungal activity against Candida albicans IFO 1594 as diameter of inhibition zone at a concentration 10 ug/disk; NE means not effective; format: functional, organism-based; method in brief: as §1
[32] = system: Saccharomyces cerevisiae; assay: Compound was evaluated for antifungal activity against Saccharomyces cerevisiae IAM 4861 as diameter of inhibition zone at a concentration 1 ug/disk; NE means not effective; format: functional, organism-based; method in brief: as §1
[33] = system: Penicillium citrinum; assay: Compound was evaluated for antifungal activity against penicillium ctrinum R-3703 as diameter of inhibition zone at a concentration 10 ug/disk; NE means not effective; format: functional, organism-based; method in brief: as §1
[34] = system: Penicillium citrinum; assay: Compound was evaluated for antifungal activity against penicillium ctrinum R-3703 as diameter of inhibition zone at a concentration 1 ug/disk; NE means not effective; format: functional, organism-based; method in brief: as §1
[35] = system: Saccharomyces cerevisiae; assay: Compound was evaluated for antifungal activity against Saccharomyces cerevisiae IAM 4861 as diameter of inhibition zone at a concentration 10 ug/disk; NE means not effective; format: functional, organism-based; method in brief: as §1
[36] = system: Aspergillus fumigatus; assay: Compound was evaluated for antifungal activity against Aspergillus fumigatum R-1301 as diameter of inhibition zone at a concentration 10 ug/disk; NE means not effective; format: functional, organism-based; method in brief: as §1
[37] = system: Saccharomyces cerevisiae; assay: Compound was evaluated for antifungal activity against Saccharomyces cerevisiae IAM 4861 as diameter of inhibition zone at a concentration 10 ug/disk; SE means slightly effective; format: functional, organism-based; method in brief: as §1

Compound | Inhibition zone [1] [mm] | Inhibition zone [2] [mm] | Inhibition zone [3] [mm] | Inhibition zone [4] [mm] | Inhibition zone [6] | Inhibition zone [7] | Inhibition zone [8] | Inhibition zone [9] | Inhibition zone [10] | Inhibition zone [11] | Inhibition zone [12] | Inhibition zone [14] | Inhibition zone [15] | Inhibition zone [16] [mm] | Inhibition zone [19] [mm] | Inhibition zone [20] [mm] | also measured
COC(=O)/C=C(/OC)[C@H](C)[C@H](/C=C/c1ccccc1)OC [listing 1 of 2 here] | 25 | 28 | 20 | 43 |  |  |  |  |  |  |  |  |  |  |  |  | 
COC(=O)/C=C(/OC)[C@H](C)[C@H](/C=C/c1ccccc1)OC (racemic) [listing 1 of 2 here] |  |  |  |  | inactive | inactive | inactive | inactive | inactive | inactive | inactive | inactive | inactive |  |  |  | Inhibition zone [5]: Slightly effective; Inhibition zone [13]: Slightly effective
COC(=O)/C=C(/OC)[C@H](C)[C@H](/C=C/c1ccccc1)OC [listing 2 of 2 here] |  |  |  |  | inactive | inactive | inactive | inactive | inactive | inactive | inactive | inactive | inactive |  |  |  | Inhibition zone [13]: Slightly effective
COC(=O)\C=C(OC)/C(C)=C(\C=C\c1cccs1)OC | 31 | 40 | 32 | 49 | inactive | inactive | inactive |  | inactive | inactive |  |  | inactive | 16 | 20 | 29 | Inhibition zone [17]: 21 mm; Inhibition zone [18]: Slightly effective
COC(=O)\C=C(OC)/C(C)=C(\C=C\c1ccccc1)OC | 30 | 42 | 32 | 46 | inactive | inactive |  |  | inactive |  | inactive |  | inactive | 27 | 17 | 36 | Inhibition zone [17]: 17 mm; Inhibition zone [21]: 30 mm; Inhibition zone [22]: 22 mm
COC(=O)C=C(OC)/C(C)=C(\C=C\c1ccc(OC)c(OC)c1)OC | 12 | 33 |  | 18 | inactive | inactive | inactive | inactive | inactive | inactive | inactive |  | inactive |  | 8 | 12 | Inhibition zone [23]: Slightly effective; Inhibition zone [17]: 18 mm
COC(=O)/C=C(/OC)[C@H](C)[C@H](/C=C/c1ccccc1)OC (racemic) [listing 2 of 2 here] |  | 26 | 14 | 39 |  |  |  |  |  |  |  |  |  |  |  | 23 | 
CO\C=C(C(=O)OC)/C(C)=C(\C=C\c1ccccc1)OC [9-METHOXYSTROBILURIN A] | 39 | 33 | 42 | 44 | inactive |  | inactive |  |  | inactive |  |  |  | 32 | 28 | 38 | Inhibition zone [24]: 13 mm; Inhibition zone [25]: Slightly Effective; Inhibition zone [26]: 23 mm; Inhibition zone [27]: 16 mm; Inhibition zone [28]: 19 mm
NYSTATIN |  | 10 |  |  |  |  |  |  |  | inactive |  |  |  |  |  | 16 | Inhibition zone [29]: 16 mm; Inhibition zone [30]: 18 mm
COC(=O)/C=C(/OC)[C@@H](C)[C@H](/C=C/c1ccccc1)OC (racemic) |  |  |  |  | inactive | inactive | inactive | inactive | inactive | inactive | inactive | inactive | inactive |  |  |  | Inhibition zone [31]: inactive; Inhibition zone [32]: inactive; Inhibition zone [33]: inactive; Inhibition zone [34]: inactive; Inhibition zone [35]: inactive; Inhibition zone [36]: inactive
COC(=O)\C=C(OC)/C(C)=C(\C=C\c1ccc2ccccc2c1)OC | 15 | 13 | 14 | 21 | inactive | inactive |  |  | inactive |  | inactive |  | inactive | 8 | 10 | 16 | Inhibition zone [34]: inactive; Inhibition zone [21]: 27 mm; Inhibition zone [22]: 19 mm
COC(=O)\C=C(OC)/C(C)=C(\C=C\c1cccc2ccccc12)OC |  |  |  |  | inactive | inactive | inactive | inactive | inactive | inactive | inactive | inactive | inactive |  |  |  | Inhibition zone [31]: inactive; Inhibition zone [32]: inactive; Inhibition zone [33]: inactive; Inhibition zone [34]: inactive; Inhibition zone [36]: inactive; Inhibition zone [37]: Slightly effective
